Converted amounts (≈) assume the structure as drawn.
How the values were obtained:
[1] = Water solubility study of CDF and CDF-β-cyclodextrin complexes; assay type: physicochemical; details: distilled water, ambient temperature, shaken 2 h, UV 365 nm
Summary of the method: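 The complex was made by kneading the components at 2:1 molar ratio in alcohol/water for 1 h. It was dried at 45°C for 24 h, powdered and sieved (#80). Excess test compound or complex was dispersed in 25 ml distilled water and shaken 2 h at ambient temperature to equilibrium. Solutions were passed through a 0.22-μm filter and diluted with methanol. Absorbance was read at 365 nm.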

[2] = tested on: pancreatic cancer cells BxPC-3; assay: MTT cell growth assay, BxPC-3; assay type: cell-based; details: BxPC-3 cells, 72 h treatment
Summary of the method: (§1)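 Cells grown at 37°C under humidified 5% CO2. BxPC-3 and MDA-MB-231 were in DMEM with 10% FBS, and PC3 was in RPMI with 10% FBS. Lines were STR-authenticated. Cells were seeded in 96-well plates and dosed 24 h after seeding. After 72 h, MTT 0.5 mg/ml was added for 2 h at 37°C. Medium was replaced with DMSO for 30 min at room temperature before reading absorbance. Eight replicate wells per treatment; each experiment run at least three times.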

[3] = tested on: breast cancer cells MDA-MB-231; assay: MTT cell growth assay, MDA-MB-231; assay type: cell-based; details: MDA-MB-231 cells, 72 h treatment
Summary of the method: as §1

[4] = tested on: prostate cancer cells PC3; assay: MTT cell growth assay, PC3; assay type: cell-based; details: 72 h treatment
Summary of the method: as §1

[5] = Pharmacokinetics and tissue distribution; assay type: in vivo; details: mice, single i.v. dose CDF 5.0 mg/mice, at 2 h
Summary of the method: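 Female ICR-SCID mice, 8–10 weeks old, were starved overnight. Each received a single i.v. dose: test compound 5.0 mg/mouse, or its β-cyclodextrin 1:2 complex at 12.5 mg/mouse (5.0 mg equivalent). Vehicle was 1:1 ethanol/polysorbate 80 diluted tenfold with 5% glucose. About 200 μL blood was taken by cardiac puncture for serum. Pancreas was PBS-washed, blotted and weighed. Samples were stored at −80°C and quantified by validated LC-MS/MS.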

[6] = Phase solubility analysis; assay type: physicochemical; details: in presence of β-cyclodextrin 0-20 mM, water, 30 ± 2°C, 72 h
[7] = pancreas of mice; cited from earlier work

water solubility [1]: 14 µg/mL (≈ 28.4 µM)
IC50 [2]: 350 nM
IC50 [3]: 325 nM
IC50 [4]: 260 nM
concentration in pancreas [5]: ~ 300 ng/g
concentration in serum [5]: ~ 6 ng/ml
phase solubility diagram type [6]: AN type
Compound: COc1cc(/C=C/C(=O)C(=Cc2ccc(F)c(F)c2)C(=O)/C=C/c2ccc(O)c(OC)c2)ccc1O [CDF, 3,4-difluorobenzo curcumin]
levels in pancreas relative to curcumin [7]: 10 times

From publication PMC3868989 (Pharmaceutical research, 2012)
